Source: ChEMBL document CHEMBL4480427, “Further insights of selenium-containing analogues of WC-9 against Trypanosoma cruzi” (Bioorg Med Chem, 2019)
The source made the active and inactive calls. No cut-off for these calls is given here.

Tests used:
[1] = Cytotoxicity against African green monkey Vero cells after 72 hrs by Alamar Blue assay; type: cell-based; details: chlorocebus sabaeus, read-out: ED50
Outline: (§1)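 Vero cells treated 72 h at 35 °C, 7% CO2, in quadruplicate wells, with untreated host-cell and DMSO toxicity controls. Alamar Blue was added at 10% of culture volume for 6 h at 35 °C, and absorbance read at 570 and 600 nm. Cytotoxicity was also scored by cell detachment under optical microscopy. Three biological replicates of 4 technical replicates each.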

Trypanosoma cruzi [2] = experiment: Antitrypanosomal activity against tdTomato red expressing Trypanosoma cruzi CL amastigotes infected in gamma-irradiated African green monkey Vero cells after 72 hrs by fluorescence assay; type: functional; details: light or radiation study, read-out: ED50 (the source's name)
Outline: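 Gamma-irradiated (2,000 Rads) Vero cells, 3.4 × 10^4/well in RPMI with 10% FBS, held overnight at 35 °C, 7% CO2. Infected 5 h with 3.4 × 10^5 tdTomato CL trypomastigotes/well, then washed. Compounds were serially diluted 1.56–25 µM in quadruplicate, with benznidazole reference at 0.39–6.25 µM. Fluorescence read 72 h post-infection. ED50 by non-linear regression, mean ± S.D. of 3 biological replicates.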

Trypanosoma cruzi [3] = experiment: Antitrypanosomal activity against tdTomato red expressing Trypanosoma cruzi CL amastigotes infected in gamma-irradiated African green monkey Vero cells assessed as inhibition of parasite growth at 1 uM after 72 hrs by fluorescence assay relative to untreated control; type: functional; details: light or radiation study, read-out: GI
Trypanosoma cruzi [4] = experiment: Antitrypanosomal activity against tdTomato red expressing Trypanosoma cruzi CL amastigotes infected in gamma-irradiated African green monkey Vero cells assessed as inhibition of parasite growth at 6 uM after 72 hrs by fluorescence assay relative to untreated control; type: functional, organism-based
Vero [5] = experiment: Cytotoxicity against African green monkey Vero cells at 15 to 20 uM after 72 hrs by Alamar Blue assay; type: cell-based; details: chlorocebus sabaeus; outline: as §1
Trypanosoma cruzi [6] = experiment: Antitrypanosomal activity against tdTomato red expressing Trypanosoma cruzi CL amastigotes infected in gamma-irradiated African green monkey Vero cells assessed as inhibition of parasite growth at 10 uM after 72 hrs by fluorescence assay relative to untreated control; type: functional; details: light or radiation study, read-out: GI
Vero [7] = experiment: Cytotoxicity against African green monkey Vero cells at 20 uM after 72 hrs by Alamar Blue assay; type: cell-based; details: chlorocebus sabaeus; outline: as §1

`N#C[Se]CC1Cc2ccc(Oc3ccccc3)cc2O1` (racemic) gave a CC50 at 72 h [1] greater than 20 µM and an EC50 (Trypanosoma cruzi [2]) of 0.0939 µM.
`N#CCCCOc1ccc(Oc2ccccc2)cc1` gave a CC50 at 72 h [1] greater than 20 µM.
In the case of `O=C(Cn1ccnc1[N+](=O)[O-])NCc1ccccc1` [BENZNIDAZOLE], the CC50 at 72 h [1] is reported as greater than 10 µM.
Work on `FC(F)(F)[Se]CCOc1ccc(Oc2ccccc2)cc1` yielded a CC50 at 72 h [1] greater than 20 µM, an EC50 (Trypanosoma cruzi [2]) greater than 1 µM and an inhibition of growth at 1 µM (Trypanosoma cruzi [3]) of 6.7%.
With `COc1ccc(OCC[Se]C#N)cc1` the “growth inhibition (GI)” value (Trypanosoma cruzi [4]) was “inactive” and the Activity (Vero [5]) was “Toxic”.
For `N#C[Se]CCOc1ccccc1Oc1ccccc1`, the CC50 at 72 h [1] was greater than 20 µM and the inhibition of growth at 10 µM (Trypanosoma cruzi [6]) was 33%.
For `N#CSCCOc1ccccc1Oc1ccccc1`, the CC50 at 72 h [1] was greater than 20 µM and the inhibition of growth at 10 µM (Trypanosoma cruzi [6]) was 33%.
Work on `FC(F)(F)[Se]CCOc1cccc(Oc2ccccc2)c1` yielded a CC50 at 72 h [1] greater than 20 µM and an inhibition of growth at 1 µM (Trypanosoma cruzi [3]) of 30.9%.
For `FC(F)(F)SCCOc1ccc(Oc2ccccc2)cc1`, the CC50 at 72 h [1] was greater than 20 µM and the inhibition of growth at 10 µM (Trypanosoma cruzi [6]) was 12%.
Compound `FC(F)(F)SCCOc1cccc(Oc2ccccc2)c1` has a CC50 at 72 h [1] greater than 20 µM and an EC50 (Trypanosoma cruzi [2]) greater than 10 µM.
For `N#C[Se]CCOc1ccccc1`, the Activity (Vero [7]) was “Toxic”.
For `N#CCCOc1ccc(Oc2ccccc2)cc1`, the CC50 at 72 h [1] was greater than 20 µM.
For `N#C[Se]CCOc1ccc([N+](=O)[O-])cc1`, the Activity (Vero [5]) was “Toxic”.
